Drawing on ChEMBL document CHEMBL4130579, “Sulfur-Containing Aristoloxazines and Other Constituents of the Roots of Aristolochia orbicularis” (2017), this text covers MIC and Activity for six compounds.

For test [1], the system named is Staphylococcus aureus. Put plainly: Antibacterial activity against methicillin-resistant Staphylococcus aureus ATCC 43300 after 24 hrs by broth microdilution method. Format: functional. Conditions: ATCC 43300, 24 h. An outline of the steps:
(§1)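 Strains were kept on Mueller-Hinton agar at 4 °C and grown in MH broth at 37 °C for 18 h. Broth microdilution followed NCCLS, with serial dilutions over 0.125–128 μg/mL and an inoculum of 10^5 CFU/mL set by the 0.5 McFarland standard. Plates were incubated at 37 °C for 24 h, then p-iodonitrotetrazolium violet (0.5 mg/mL) was added. MIC was the lowest concentration without red colour.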
In general terms: In broth dilution the organism is exposed to a series of concentrations in liquid medium.

Test [2] deals with Staphylococcus aureus. Put plainly: Antibacterial activity against beta-lactamase producing methicillin-resistant Staphylococcus aureus ATCC 11632 after 24 hrs by broth microdilution method. Type of test: functional. The note with it: ATCC 11632, 24 h. The gist of the method: as §1
Test [3] relates to Staphylococcus aureus. Put plainly: Antibacterial activity against methicillin-resistant Staphylococcus aureus ATCC 33591 after 24 hrs by broth microdilution method. Type of test: functional. Conditions: ATCC 33591, 24 h. An outline of the steps: as §1
Test [4] concerns Staphylococcus aureus. Put plainly: Antibacterial activity against methicillin-sensitive Staphylococcus aureus ATCC 6358 after 24 hrs by broth microdilution method. Conditions: ATCC 6358, 24 h. Format: functional. An outline of the steps: as §1
The next test has as its system Salmonella typhi. Put plainly: Antibacterial activity against Salmonella typhi ATCC 06539 at 128 ug/ml after 24 hrs by broth microdilution method. Format: functional, organism-based. The note with it: Salmonella enterica subsp. enterica serovar Typhi. The gist of the method:
(§2)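 Strains kept on Mueller-Hinton agar at 4 °C, grown in MH broth at 37 °C for 18 h before testing. NCCLS standard broth microdilution, serial dilution over 0.125−128 μg/mL. Inoculum set to 10^5 CFU/mL by 0.5 McFarland standard. Plates incubated at 37 °C for 24 h, then p-iodonitrotetrazolium violet (0.5 mg/mL) added. Red colour marks viable cells; growth at the top concentration scored.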

Test [5] deals with Trichophyton mentagrophytes. Put plainly: Antifungal activity against Trichophyton mentagrophytes ATCC 28185 after 72 hrs by agar dilution method. Type of test: functional. The note with it: ATCC 28185, 72 h. An outline of the steps: (§3)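 Agar dilution on Sabouraud glucose agar with 2-fold dilutions from 128 to 0.5 μg/mL and final DMSO below 2% (v/v). Inocula were spotted with a 0.005 mL loop: C. albicans at 10^5 cells/mL and filamentous fungi at 10^6 spores/mL. Plates were incubated at 29 °C in duplicate, for 24 h (C. albicans, A. niger) or 72 h (dermatophytes).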
(In agar dilution the substance is mixed into plates at graded concentrations.)

The test system of a further test is Candida albicans. The test is described as follows: Antifungal activity against Candida albicans ATCC 10231 after 24 hrs by agar dilution method. Format: functional. An outline of the steps: as §3
A further test has as its system Aspergillus niger. The test is described as follows: Antifungal activity against Aspergillus niger ATCC 10335 after 24 hrs by agar dilution method. Type of test: functional. Conditions: ATCC 10335, 24 h. An outline of the steps:
as §3

In another test the test system is Trichophyton rubrum. Put plainly: Antifungal activity against Trichophyton rubrum ATCC 28188 after 72 hrs by agar dilution method. Format: functional. The note with it: ATCC 28188, 72 h. An outline of the steps: as §3
For another test, the system named is Proteus mirabilis. Put plainly: Antibacterial activity against Proteus mirabilis ATCC 43071 at 128 ug/ml after 24 hrs by broth microdilution method. Type of test: functional, organism-based. An outline of the steps:
as §2

The subject of the next test is Escherichia coli. The test is described as follows: Antibacterial activity against Escherichia coli ATCC 25922 at 128 ug/ml after 24 hrs by broth microdilution method. Type of test: functional, organism-based. The gist of the method: as §2

Converted amounts (≈) assume the structure as drawn. The source made the active and inactive calls. The rule behind the calls is not given here.

As a reminder, the MIC is the lowest concentration that inhibits growth of the organism. As for `CC1(C)S[C@@H]2[C@H](NC(=O)[C@H](N)c3ccccc3)C(=O)N2[C@H]1C(=O)O` [AMPICILLIN], the MIC in the test on Staphylococcus aureus [1] is 128 µg/mL (≈ 366 µM); against Staphylococcus aureus [2] it was 64 µg/mL (≈ 183 µM); in the test on Staphylococcus aureus [3] it was 128 µg/mL (≈ 366 µM); with Staphylococcus aureus [4], 2 µg/mL (≈ 5.72 µM).

In the case of `COc1cc2c(=O)onc3c2c(c1OC)-c1cccc(OC)c1[C@@H]3SCC(N)=O`, the outcome in the test on Salmonella typhi, with Proteus mirabilis and with Escherichia coli was inactive. Besides, the minimal inhibitory concentration (MIC) in test [5] was 1 µg/mL (≈ 2.41 µM); against Candida albicans (ATCC 10231, 24 h), 25 µg/mL (≈ 60.3 µM); against Staphylococcus aureus [1], 0.25 µg/mL (≈ 0.603 µM); against Aspergillus niger, 25 µg/mL (≈ 60.3 µM); in the test on Trichophyton rubrum, 1 µg/mL (≈ 2.41 µM); against Staphylococcus aureus [2] it was 0.25 µg/mL (≈ 0.603 µM). The MIC with Staphylococcus aureus [3] came out at 0.25 µg/mL (≈ 0.603 µM); against Staphylococcus aureus [4] it was 0.5 µg/mL (≈ 1.21 µM).

With `O=C(N[C@H](CO)[C@H](O)c1ccc([N+](=O)[O-])cc1)C(Cl)Cl` [CHLORAMPHENICOL], the MIC was 2 µg/mL (≈ 6.19 µM) with Staphylococcus aureus [1], 2 µg/mL (≈ 6.19 µM) against Staphylococcus aureus [2], 2 µg/mL (≈ 6.19 µM) against Staphylococcus aureus [3] and 1 µg/mL (≈ 3.09 µM) in the test with Staphylococcus aureus [4].

Regarding `Clc1ccc(COC(Cn2ccnc2)c2ccc(Cl)cc2Cl)c(Cl)c1` (configuration not stated) [MICONAZOLE], the MIC in test [5] amounted to 2 µg/mL (≈ 4.81 µM); with Aspergillus niger, 16 µg/mL (≈ 38.4 µM); in the test on Trichophyton rubrum it was 2 µg/mL (≈ 4.81 µM).

With `Cc1onc(-c2ccccc2)c1C(=O)N[C@@H]1C(=O)N2[C@@H]1SC(C)(C)[C@@H]2C(=O)O` [OXACILLIN], the MIC in the test with Staphylococcus aureus [1] amounted to 128 µg/mL (≈ 319 µM); in the test with Staphylococcus aureus [2], 32 µg/mL (≈ 79.7 µM); with Staphylococcus aureus [3], 128 µg/mL (≈ 319 µM); in the test with Staphylococcus aureus [4] it was 2 µg/mL (≈ 4.98 µM).

In turn, NYSTATIN had a minimal inhibitory concentration (MIC) against Candida albicans of 8 µg/mL.
